The values that follow come from ChEMBL document CHEMBL1150284, “Synthesis, characterization, and metabolic stability of porphyrin-peptide conjugates bearing bifunctional signaling sequences” (J Med Chem, 2008).

Data set [1] is described as follows: Stability at pH 7.4 after 24 hrs. The data set is classed as physicochemical. To be noted: buffer, pH 7.4, 24 h. An outline of the steps:
(§1)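 Nonenzymatic hydrolysis: 100 µM conjugate in 50 mM PBS pH 7.4 or 50 mM acetate buffer pH 5.0, 37 °C for 24 h; products identified by MALDI-TOF MS with CCA matrix.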

Data set [2] relates to HEp-2. In words: Cytotoxicity against human HEp2 cells in dark up to 100 uM. The data set is classed as functional, cell-based. An outline of the steps:
(§2)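 HEp2 cells (DMEM/Advanced MEM 50:50, 5% FBS) plated 10000/well, 36–48 h attachment; exposed to rising conjugate concentrations up to 100 µM overnight in dark. Viability by Cell Titer Blue fluorescence 520/584 nm, normalized to untreated (100%) and 0.2% saponin-treated (0%) cells.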

The test system of data set [3] is HEp-2. Put plainly: Phototoxicity against human HEp2 cells on exposure of 1 J/cm'2 light up to 10 uM. In kind it is functional, cell-based. An outline of the steps: (§3)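 HEp2 cells plated as for dark assay, loaded with 0, 0.625, 1.25, 2.5, 5, 10 µM conjugate; medium swapped for one with 50 mM HEPES pH 7.4, cells on ice irradiated 20 min by 100 W halogen lamp through 610 nm long-pass filter and water IR filter (~1 J/cm2). Overnight incubation, then Cell Titer Blue viability read as in dark assay.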

The nature of data set [4]: Stability at pH 5.0 after 24 hrs. In kind it is physicochemical. As to conditions: buffer, pH 5, 24 h. An outline of the steps:
as §1

Data set [5] can be described thus: Drug uptake in human HEp2 cells at 10 uM. The data set is classed as ADME, cell-based. As to conditions: hep-2, 10 µM, TDE = time-dependent effect. An outline of the steps:
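HEp2 cells seeded 10000/well, grown 36 h, then given 10 µM conjugate (diluted from 10 mM water stock) for 0, 1, 2, 4, 8, 24 h. After PBS wash, lysis in 0.25% Triton X-100/PBS; conjugate read by fluorescence 440/650 nm, cell number by CyQuant.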

The test system of data set [6] is HEp-2. Put plainly: Cytotoxicity against human HEp2 cells in dark. The data set is classed as functional, cell-based. An outline of the steps:
as §2

Data set [7] relates to HEp-2. Put plainly: Phototoxicity against human HEp2 cells on exposure of 1 J/cm'2 light. In kind it is functional, cell-based. As to conditions: HEp-2, light or radiation study. The method in brief: as §3

Numbered stars: 1 amine (or outer) side, 2 acyl side, 3 side chain; on linkers, the order of the positions; unused ones are H or OH. Square brackets hold non-standard residues; d marks the D form. Peptide text beside a SMILES is read from it. * marks the point of attachment. X1 = O=C(COCC(=O)*)Nc1ccc(-c2c3nc(c(-c4ccccc4)c4ccc([nH]4)c(-c4ccccc4)c4nc(c(-c5ccccc5)c5ccc2[nH]5)C=C4)C=C3)cc1; NH(CH2CH2O)6CH2CO = O=C(COCCOCCOCCOCCOCCOCCN[*:1])[*:2]

On to `CSCC[C@H](NC(=O)COCCOCCOCCOCCOCCOCCNC(=O)COCC(=O)Nc1ccc(-c2c3nc(c(-c4ccccc4)c4ccc([nH]4)c(-c4ccccc4)c4nc(c(-c5ccccc5)c5ccc2[nH]5)C=C4)C=C3)cc1)C(=O)NCC(=O)N[C@@H](CC(C)C)C(=O)NCC(=O)N[C@@H](CC(C)C)C(=O)N[C@@H](Cc1cnc[nH]1)C(=O)N[C@@H](CC(C)C)C(=O)N[C@@H](CC(C)C)C(=O)N[C@H](C(=O)N[C@@H](CC(C)C)C(=O)N[C@@H](C)C(=O)N[C@@H](C)C(=O)N[C@@H](C)C(=O)N[C@@H](CC(C)C)C(=O)N[C@@H](CCC(N)=O)C(=O)NCC(=O)N[C@@H](C)C(=O)N[C@@H](Cc1c[nH]c2ccccc12)C(=O)N[C@@H](CO)C(=O)N[C@@H](CCC(N)=O)C(=O)N[C@@H](C)C(=O)N1CCC[C@H]1C(=O)N1CCC[C@H]1C(=O)N[C@@H](CCCCN)C(=O)N[C@@H](CCCCN)C(=O)N[C@@H](CCCCN)C(=O)N[C@@H](CCCNC(=N)N)C(=O)N[C@@H](CCCCN)C(=O)N[C@H](C(=O)NCC(=O)O)C(C)C)C(C)C` (X1-[NH(CH2CH2O)6CH2CO]MGLGLHLLVLAAALQGAWSQAPPKKKRKVG-OH), for which the Stability result in data set [1] and in data set [4] was “Stable” in each case. Further, the Activity result is “Not toxic” in the data set with HEp-2 [2], “Not toxic” in the data set with HEp-2 [3] and “tde” in data set [5].
On to `CC(C)[C@H](NC(=O)[C@H](CCCCN)NC(=O)[C@H](CCCNC(=N)N)NC(=O)[C@H](CCCCN)NC(=O)[C@H](CCCCN)NC(=O)[C@H](CCCCN)NC(=O)[C@@H]1CCCN1C(=O)[C@@H]1CCCN1C(=O)[C@H](C)NC(=O)COCCOCCOCCOCCOCCOCCNC(=O)COCC(=O)Nc1ccc(-c2c3nc(c(-c4ccccc4)c4ccc([nH]4)c(-c4ccccc4)c4nc(c(-c5ccccc5)c5ccc2[nH]5)C=C4)C=C3)cc1)C(=O)N[C@@H](CCC(=O)O)C(=O)N[C@@H](CC(=O)O)C(=O)N1CCC[C@H]1C(=O)N[C@@H](CCCNC(=N)N)C(=O)N[C@@H](CCCCN)C(=O)N[C@@H](CCCCN)C(=O)N[C@@H](CCCNC(=N)N)C(=O)N[C@@H](CCCNC(=N)N)C(=O)N[C@@H](CCC(N)=O)C(=O)N[C@@H](CCCNC(=N)N)C(=O)N[C@@H](CCCNC(=N)N)C(=O)N[C@@H](CCCNC(=N)N)C(=O)N1CCC[C@H]1C(=O)N1CCC[C@H]1C(=O)N[C@@H](CCC(N)=O)C(=O)NCC(=O)O` (X1-[NH(CH2CH2O)6CH2CO]APPKKKRKVEDPRKKRRQRRRPPQG-OH), for which the Stability entry in data set [1] and in data set [4] was “Stable” each time. Besides, the IC50 (in general, the concentration at which inhibition is half-maximal) with HEp-2 [6] turned out to be 34 µM; with HEp-2 [7], 7.5 µM. In addition, the Activity entry in data set [5] is recorded as “tde”.
For the compound `CC[C@H](C)[C@H](NC(=O)[C@H](CCCCN)NC(=O)[C@@H](NC(=O)[C@H](CCC(N)=O)NC(=O)[C@H](CCCNC(=N)N)NC(=O)COCCOCCOCCOCCOCCOCCNC(=O)COCC(=O)Nc1ccc(-c2c3nc(c(-c4ccccc4)c4ccc([nH]4)c(-c4ccccc4)c4nc(c(-c5ccccc5)c5ccc2[nH]5)C=C4)C=C3)cc1)[C@@H](C)CC)C(=O)N[C@@H](Cc1c[nH]c2ccccc12)C(=O)N[C@@H](Cc1ccccc1)C(=O)N[C@@H](CCC(N)=O)C(=O)N[C@@H](CC(N)=O)C(=O)N[C@@H](CCCNC(=N)N)C(=O)N[C@@H](CCCNC(=N)N)C(=O)N[C@@H](CCSC)C(=O)N[C@@H](CCCCN)C(=O)N[C@@H](Cc1c[nH]c2ccccc12)C(=O)N[C@@H](CCCCN)C(=O)N[C@@H](CCCCN)C(=O)N[C@@H](C)C(=O)N1CCC[C@H]1C(=O)N1CCC[C@H]1C(=O)N[C@@H](CCCCN)C(=O)N[C@@H](CCCCN)C(=O)N[C@@H](CCCCN)C(=O)N[C@@H](CCCNC(=N)N)C(=O)N[C@@H](CCCCN)C(=O)N[C@H](C(=O)NCC(=O)O)C(C)C` (X1-[NH(CH2CH2O)6CH2CO]RQIKIWFQNRRMKWKKAPPKKKRKVG-OH), the Stability result in data set [1] and in data set [4] was “Stable” throughout. Besides, the figures for the IC50 in the data set with HEp-2 [6] and in the data set on HEp-2 [7] were 53 µM and 9.3 µM, respectively. Also, in data set [5], the Activity entry is recorded as “tde”.
